Assays:
[1] = target: T1, Protein deacetylase HDAC6 (Homo sapiens, UniProt Q9UBN7); assay: Inhibition of full length recombinant human N-terminal GST-tagged HDAC6 expressed in baculovirus infected insect cells using RHK-K(Ac)-AMC as substrate after 90 mins by fluorescence assay
T1 sequence (Q9UBN7 whole entry): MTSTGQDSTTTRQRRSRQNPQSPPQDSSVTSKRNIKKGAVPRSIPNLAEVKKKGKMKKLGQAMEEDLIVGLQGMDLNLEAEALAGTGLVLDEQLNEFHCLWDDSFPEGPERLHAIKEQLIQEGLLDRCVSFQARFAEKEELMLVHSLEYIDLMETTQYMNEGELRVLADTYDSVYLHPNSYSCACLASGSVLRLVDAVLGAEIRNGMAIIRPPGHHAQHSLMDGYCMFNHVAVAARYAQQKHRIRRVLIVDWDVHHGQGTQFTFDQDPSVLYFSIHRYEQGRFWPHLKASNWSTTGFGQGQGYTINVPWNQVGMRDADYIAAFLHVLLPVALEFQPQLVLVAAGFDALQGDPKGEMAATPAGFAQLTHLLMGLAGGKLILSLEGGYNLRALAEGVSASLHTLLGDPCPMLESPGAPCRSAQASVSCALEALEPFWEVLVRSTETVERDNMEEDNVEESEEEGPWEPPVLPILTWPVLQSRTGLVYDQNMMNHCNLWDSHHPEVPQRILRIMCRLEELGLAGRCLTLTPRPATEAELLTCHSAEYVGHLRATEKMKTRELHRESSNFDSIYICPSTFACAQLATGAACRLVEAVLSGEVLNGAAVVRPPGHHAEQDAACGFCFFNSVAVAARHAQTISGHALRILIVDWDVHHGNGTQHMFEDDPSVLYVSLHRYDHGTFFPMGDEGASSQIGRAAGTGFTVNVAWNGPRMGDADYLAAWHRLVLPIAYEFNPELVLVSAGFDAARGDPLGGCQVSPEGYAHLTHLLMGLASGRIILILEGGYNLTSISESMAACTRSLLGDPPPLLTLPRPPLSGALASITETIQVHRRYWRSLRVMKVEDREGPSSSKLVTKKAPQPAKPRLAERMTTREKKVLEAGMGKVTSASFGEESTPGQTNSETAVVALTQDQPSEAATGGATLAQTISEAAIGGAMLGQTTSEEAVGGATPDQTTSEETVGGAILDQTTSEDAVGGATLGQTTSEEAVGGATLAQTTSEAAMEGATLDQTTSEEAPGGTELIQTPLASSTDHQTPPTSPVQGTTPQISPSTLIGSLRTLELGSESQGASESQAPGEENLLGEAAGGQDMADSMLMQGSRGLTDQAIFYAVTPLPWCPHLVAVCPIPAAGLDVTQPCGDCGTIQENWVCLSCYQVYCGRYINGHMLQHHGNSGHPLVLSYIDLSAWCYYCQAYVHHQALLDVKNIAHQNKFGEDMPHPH

Histone deacetylase 5 = Histone deacetylase 5 (Homo sapiens, UniProt Q9UQL6); assay: Inhibition of recombinant human C-terminal His-tagged HDAC5 (656 to 1122 residues) expressed in insect cells using Boc-K(Ac)-AMC as substrate after 60 mins by fluorescence assay
Histone deacetylase 5, sequence (Q9UQL6 whole entry, the tested form may be a part): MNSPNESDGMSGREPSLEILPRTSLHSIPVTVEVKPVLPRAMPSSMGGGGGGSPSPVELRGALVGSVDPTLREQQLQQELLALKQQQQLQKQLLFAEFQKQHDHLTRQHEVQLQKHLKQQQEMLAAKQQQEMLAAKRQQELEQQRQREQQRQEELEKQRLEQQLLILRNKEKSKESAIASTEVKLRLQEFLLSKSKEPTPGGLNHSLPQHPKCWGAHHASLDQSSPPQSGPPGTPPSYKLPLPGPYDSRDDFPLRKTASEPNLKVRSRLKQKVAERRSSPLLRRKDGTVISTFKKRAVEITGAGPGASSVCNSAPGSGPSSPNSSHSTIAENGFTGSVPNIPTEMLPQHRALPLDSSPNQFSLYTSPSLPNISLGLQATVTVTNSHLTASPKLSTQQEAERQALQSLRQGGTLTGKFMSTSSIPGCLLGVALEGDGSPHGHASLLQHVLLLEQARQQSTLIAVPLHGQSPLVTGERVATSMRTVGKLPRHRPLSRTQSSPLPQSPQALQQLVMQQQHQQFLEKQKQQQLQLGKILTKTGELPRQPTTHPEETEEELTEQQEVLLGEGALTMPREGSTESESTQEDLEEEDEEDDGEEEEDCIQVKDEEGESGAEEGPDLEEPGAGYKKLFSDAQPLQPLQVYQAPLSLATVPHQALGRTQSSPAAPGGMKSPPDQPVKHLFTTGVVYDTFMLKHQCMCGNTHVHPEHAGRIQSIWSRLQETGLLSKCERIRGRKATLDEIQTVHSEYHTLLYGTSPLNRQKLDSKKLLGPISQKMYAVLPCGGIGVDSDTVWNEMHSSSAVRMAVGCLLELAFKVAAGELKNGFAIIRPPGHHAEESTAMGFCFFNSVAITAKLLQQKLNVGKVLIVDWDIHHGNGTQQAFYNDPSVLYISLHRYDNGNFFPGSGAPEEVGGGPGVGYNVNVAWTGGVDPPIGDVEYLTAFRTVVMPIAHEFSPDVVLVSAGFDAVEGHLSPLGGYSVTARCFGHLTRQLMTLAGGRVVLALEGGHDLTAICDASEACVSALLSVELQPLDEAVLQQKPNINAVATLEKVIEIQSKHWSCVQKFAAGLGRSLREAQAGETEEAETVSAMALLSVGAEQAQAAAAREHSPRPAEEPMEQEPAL

[2] = target: T2, Polyamine deacetylase HDAC10 (Homo sapiens, UniProt Q969S8); assay: Inhibition of human HDAC10 using RHKKAc as substrate
T2 sequence (Q969S8 whole entry): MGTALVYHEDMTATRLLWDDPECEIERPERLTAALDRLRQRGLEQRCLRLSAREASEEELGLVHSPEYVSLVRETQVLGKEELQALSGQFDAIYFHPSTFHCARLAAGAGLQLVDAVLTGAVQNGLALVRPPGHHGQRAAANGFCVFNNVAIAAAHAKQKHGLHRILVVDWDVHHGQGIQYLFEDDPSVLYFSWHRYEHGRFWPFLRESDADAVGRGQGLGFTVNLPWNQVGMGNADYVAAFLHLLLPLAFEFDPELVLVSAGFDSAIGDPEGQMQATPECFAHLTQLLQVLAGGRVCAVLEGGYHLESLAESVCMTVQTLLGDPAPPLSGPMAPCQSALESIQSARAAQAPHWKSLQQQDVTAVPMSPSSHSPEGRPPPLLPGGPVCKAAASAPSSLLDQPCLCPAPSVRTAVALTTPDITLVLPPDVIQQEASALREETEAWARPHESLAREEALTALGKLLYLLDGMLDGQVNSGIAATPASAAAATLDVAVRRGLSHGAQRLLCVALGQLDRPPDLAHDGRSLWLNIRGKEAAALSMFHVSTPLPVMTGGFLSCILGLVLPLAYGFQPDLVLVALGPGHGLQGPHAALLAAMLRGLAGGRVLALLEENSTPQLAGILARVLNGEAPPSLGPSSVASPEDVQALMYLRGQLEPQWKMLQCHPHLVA

NCI-H929 = assay: Antiproliferative activity against human NCI-H929 cells after 48 hrs by SRB assay; type: functional; conditions: NCI-H929, 48 h
How it was run: (§1)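 Cells were exposed to test compounds at the indicated concentrations for 48 h. They were then fixed with 10% trichloroacetic acid, stained 30 min with 0.4% SRB in 1% AcOH, and washed with 1% AcOH. Bound dye was solubilized in 10 mM Tris base and OD read at 510 nm. Lines cultured in RPMI 1640 with 20% FBS and penicillin/streptomycin, 37°C, 5% CO2.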

[3] = Antiproliferative activity against human HS5 cells after 48 hrs by SRB assay; type: cell-based; how it was run: as §1

| IC50 [1] | IC50 (Histone deacetylase 5) | IC50 [2] | GI50 (NCI-H929) | SMILES | GI50 at 48 h [3] |
| --- | --- | --- | --- | --- | --- |
| 0.000291 µM | 3.11 µM | 9.79 µM | 9.14 µM | O=C(NO)c1ccc(CNc2cccc3cccnc23)cc1 | > 100 µM |
| 0.000795 µM | 2.25 µM | 1.26 µM | 6.2 µM | O=C(NO)c1ccc(CNc2cccc3ncccc23)cc1 | > 100 µM |

Source: ChEMBL document CHEMBL4024792, “(N-Hydroxycarbonylbenylamino)quinolines as Selective Histone Deacetylase 6 Inhibitors Suppress Growth of Multiple Myeloma in Vitro and in Vivo” (J Med Chem, 2018)
